Results collected from several papers.
RPS6KA5 N-terminal kinase domain: Ribosomal protein S6 kinase alpha-5, N-terminal kinase domain (RPS6KA5, Homo sapiens, UniProt O75582)
RPS6KA5: Ribosomal protein S6 kinase alpha-5 (RPS6KA5, Homo sapiens, UniProt O75582)
RPS6KA5 C-terminal kinase domain: Ribosomal protein S6 kinase alpha-5, C-terminal kinase domain (RPS6KA5, Homo sapiens, UniProt O75582)

Nc1c(C(=O)NCc2ccc(C(=O)NCCCC3CCCCC3)cc2)cnn1-c1ccccc1  remaining binding (RPS6KA5 N-terminal kinase domain; cell-free assay; competition with immobilised ligand; 0.1 µM): 94%
Nc1nc(Nc2ccccc2)sc1C(=O)c1c(F)cccc1F  remaining activity (RPS6KA5; enzyme activity; inhibitor; 10 µM): 87%
O=C(NC[C@@H]1[C@H]2CN(C(=O)OCc3cc(C(F)(F)F)cc(C(F)(F)F)c3)C[C@@H]12)c1ccc2[nH]nnc2c1  remaining binding (RPS6KA5 N-terminal kinase domain; cell-free assay; competition with immobilised ligand; 1 µM): 100%
CC1CCCN1c1nccc(-c2cnn3ncccc23)n1 (stereo not drawn)  remaining binding (RPS6KA5 C-terminal kinase domain; binding; competition with immobilised ligand; 1 µM): 100%
O=C(NS(=O)(=O)c1ccc(NCC2CCOCC2)c([N+](=O)[O-])c1)c1ccc(N2CCN(Cc3ccc(C(F)(F)F)cc3-c3ccc(Cl)cc3)CC2)cc1Oc1cnc2[nH]ccc2c1  remaining binding (RPS6KA5 N-terminal kinase domain; cell-free assay; competition with immobilised ligand; 1 µM): 97%
Cc1ccc(C(=O)Nc2ccc(CN3CCN(C)CC3)c(C(F)(F)F)c2)cc1C#Cc1cnc2cccnn12  remaining activity (RPS6KA5; enzyme activity; inhibitor; 23.5 nM): 92%
CN1CC(Oc2cnc(C#N)cc2-c2ccn3nc(NC(=O)C4CC4)cc3c2)C1  inhibition (RPS6KA5; enzyme activity; inhibitor; 1 µM): -7%
Cc1ccc(NC(=O)c2ccc(C)c(C(F)(F)F)c2)cc1C#Cc1nn(C2CCC(O)CC2)c2ncnc(N)c12 (stereo not drawn)  remaining signal (RPS6KA5; cell-free assay; 10 µM): 95%
Cc1ccc(Nc2nccc(N(C)c3ccc4c(C)n(C)nc4c3)n2)cc1S(N)(=O)=O  inhibition (RPS6KA5; enzyme activity; inhibitor; 10 µM): 36%
O=C(Nc1cnn(-c2csc(C(=O)NC3COC3)c2)c1)Nc1ccccc1Cl  remaining activity (RPS6KA5; enzyme activity; inhibitor; 5 µM): 89.5%
CCC(=N\O)/C(C)=C/c1ccc(F)cc1  remaining binding (RPS6KA5 N-terminal kinase domain; cell-free assay; competition with immobilised ligand; 1 µM): 100%
CN(c1nccc(-c2cnn3ncccc23)n1)C1CC1  remaining binding (RPS6KA5 N-terminal kinase domain; binding; competition with immobilised ligand; 1 µM): 100%
Nc1nc(Nc2ccc(S(N)(=O)=O)cc2)nn1C(=O)c1c(F)cccc1F  remaining signal (RPS6KA5; cell-free assay; 0.5 µM): 97.2%
COc1cc(Nc2cnc(C#N)c(O[C@H](C)CN(C)C)n2)ncc1-c1cnn(C)c1  remaining activity (RPS6KA5; enzyme activity; inhibitor; radiometric; 1 µM): 86%
O=C1NC(=O)c2cc(Nc3ccc(F)cc3)c(Nc3ccc(F)cc3)cc21  remaining signal (RPS6KA5; cell-free assay; 0.5 µM): 93.6%
FC(F)c1nc2ccccc2n1-c1nc(N2CCOCC2)nc(N2CCOCC2)n1  remaining activity (RPS6KA5; enzyme activity; inhibitor; 10 µM): 89%
N[C@@H]1CCN(c2nccc(-c3cnn4ncccc34)n2)C1  remaining binding (RPS6KA5 N-terminal kinase domain; binding; competition with immobilised ligand; 1 µM): 94%
O=C1Nc2ccc(Cl)cc2C1=Cc1cc(Cl)c(O)c(Cl)c1  remaining signal (RPS6KA5; cell-free assay; 0.5 µM): 86.1%
C[C@@H]1CCN(c2nccc(-c3cnn4ncccc34)n2)C1  remaining binding (RPS6KA5 C-terminal kinase domain; binding; competition with immobilised ligand; 1 µM): 100%
COc1cc2c(N3CCN(C(=O)Nc4ccc(OC(C)C)cc4)CC3)ncnc2cc1OCCCN1CCCCC1  remaining signal (RPS6KA5; cell-free assay; 0.5 µM): 109%
COc1cc2ncnc(Nc3ccc(Oc4ccccc4)cc3C)c2cc1OC  inhibition (RPS6KA5; enzyme activity; inhibitor; 1 µM): 2%
COc1cc(Cl)c(C(=O)N[C@@H](CN[C@H]2CC[C@@H](N)CC2)Cc2ccc(C#N)cc2)cc1-c1ccc(CN[C@H](C)c2ccc(C)cc2)o1  remaining activity (RPS6KA5; enzyme activity; inhibitor; 1 µM): 85%
CNC(=O)c1ccc(Nc2ncc(C(F)(F)F)c(NCc3nccnc3N(C)S(C)(=O)=O)n2)cc1  remaining binding (RPS6KA5 N-terminal kinase domain; cell-free assay; competition with immobilised ligand; 0.1 µM): 81%
CNc1cccc2cc(C(=O)Nc3ccc(C(=O)O)cc3)c(=O)[nH]c12  inhibition (RPS6KA5; enzyme activity; inhibitor; 10 µM): -7.3%
Oc1ccc(-c2nc(-c3ccncc3)c(-c3ccc(F)cc3)[nH]2)cc1  remaining signal (RPS6KA5; cell-free assay; 0.5 µM): 107%
Nc1ncnc2occ(-c3ccc(NC(=O)Nc4cc(C(F)(F)F)ccc4F)cc3)c12  remaining signal (RPS6KA5 C-terminal kinase domain; cell-free assay; inhibitor; 20 µM): 23%
CC(C)(C)C(=O)c1sc(NC2CCCCC2)nc1N  remaining activity (RPS6KA5; enzyme activity; inhibitor; 10 µM): 102%
CNCc1ccc(-c2cc(-c3nc(-c4ccc(S(=O)(=O)C(C)C)cc4)cnc3N)on2)cc1  inhibition (RPS6KA5; enzyme activity; inhibitor; 0.4 µM): 0%
NS(=O)(=O)c1cc(NC(=O)Cc2ccccc2)ccc1Oc1cccc(Cl)c1  remaining binding (RPS6KA5 N-terminal kinase domain; cell-free assay; competition with immobilised ligand; 1 µM): 71%
CN(C)c1ncc(F)c(-c2cnn3ncccc23)n1  remaining binding (RPS6KA5 C-terminal kinase domain; binding; competition with immobilised ligand; 1 µM): 89%
CNC(=O)c1cc(Oc2ccc(NC(=O)Nc3ccc(Cl)c(C(F)(F)F)c3)cc2)ccn1  inhibition (RPS6KA5; enzyme activity; inhibitor; 10 µM): 8%
CC(C)(C)c1nc2c(s1)c1nc(N)ncc1c1ccc(NS(=O)(=O)c3c(F)cccc3F)c(F)c12  remaining activity (RPS6KA5; enzyme activity; inhibitor; radiometric; 1 µM): 95%
Cc1nc(C2CCN(C(=O)c3ccc(OC(F)(F)F)cc3N)CC2)c2ncc(N3CCN(C)CC3)cc2n1  remaining binding (RPS6KA5 N-terminal kinase domain; cell-free assay; competition with immobilised ligand; 1 µM): 100%
CC(C)(O)[C@H]1CC[C@H](Nc2ccc3ncc(-c4cccc(C(F)(F)F)c4)n3n2)CC1  remaining activity (RPS6KA5; enzyme activity; inhibitor; 1 µM): 98.9%
CC(=O)N1CCC(c2ccc(C(=O)NC3=NCCN3)cc2C(F)(F)F)CC1  remaining binding (RPS6KA5 C-terminal kinase domain; cell-free assay; competition with immobilised ligand; 1 µM): 70%
CCN(CC)c1ccc(C2=NNC(=O)CC2C)cc1[N+](=O)[O-] (stereo not drawn)  remaining activity (RPS6KA5; enzyme activity; inhibitor; 10 µM): 83%
